Measured values taken from ChEMBL document CHEMBL3861971, “Cinnamoyloxy-mammeisin Isolated from Geopropolis Attenuates Inflammatory Process by Inhibiting Cytokine Production: Involvement of MAPK, AP-1, and NF-κB” (J Nat Prod, 2016).
The source made the active and inactive calls. The rule behind the calls is not given here.

Experiments:
RAW264.7 [1] = experiment: Antiinflammatory activity in mouse RAW264.7 cells assessed as inhibition of peptidoglycan-stimulated TNFalpha production at 0.6 to 6 uM pretreated 30 mins prior to peptidoglycan challenge measured after 4 hrs by ELISA; type: functional, cell-based
In short: (§1)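 RAW 264.7 cells grown in RPMI/10% FBS, plated at 2×10^5/well overnight. Pretreated with 0.6, 2 or 6 µM 30 min before PG 5 µg/mL or LPS 10 ng/mL. Supernatant collected at 4 h for TNF-α and CXCL2/MIP-2 ELISA. Mean ± SEM, n = 3–5.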

[2] = target: MAP kinase p38 (Mus musculus) (UniProt P47811+O08911+Q9WUI1+Q9Z1B7); experiment: Inhibition of MAPK p38 phosphorylation in peptidoglycan-stimulated mouse RAW264.7 cells at 6 uM pretreated for 30 mins followed by peptidoglycan stimulation for 15 mins by Western blot method; type: cell-based
In short: (§2)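 RAW 264.7 cells (2×10^6/well) pretreated with 6 µM 30 min before PG 5 µg/mL. Lysed with RIPA plus protease/phosphatase inhibitors after 15 min of stimulation. Phospho-ERK1/2, SAPK/JNK and p38 detected by Western blot with chemiluminescence. n = 3 or 4.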

Mus musculus [3] = species on record: Mus musculus; experiment: Cytotoxicity against mouse RAW264.7 cells at 6 uM measured after 4 hrs by MTT assay; type: toxicity, cell-based; details: raw264.7, 4 h
In short: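 RAW 264.7 cells (2×10^5/well, overnight) exposed to 6 µM for 4 h. MTT 1 mg/mL in RPMI added for 2 h. Formazan taken up in absolute ethanol and absorbance read at 540 nm.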

Mus musculus [4] = experiment: Antiinflammatory activity in specific pathogen-free C57BL/6 mouse assessed as inhibition of carrageenan-induced neutrophil migration into peritoneal cavity at 300 ug/kg, administered subcutaneously for 30 mins prior to carrageenan challenge measured after 4 hrs using Neubauer chamber by optical microscopic analysis; type: functional
In short: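 Male C57BL/6 SPF mice (20–22 g) pretreated sc (vehicle 1% DMSO in PBS), 30 min before ip carrageenan 500 µg/cavity. Peritoneal neutrophils determined 4 h later. Differential count of 100 cells by optical microscopy (100×). Expressed as neutrophils per cavity.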

RAW264.7 [5] = experiment: Antiinflammatory activity in mouse RAW264.7 cells assessed as inhibition of LPS-stimulated CXCL2/MIP-2 release at 0.6 to 6 uM pretreated 30 mins prior to LPS challenge measured after 4 hrs by ELISA; type: functional, cell-based; in short: as §1
Mus musculus [6] = species on record: Mus musculus; experiment: Cytotoxicity against mouse RAW264.7 cells assessed as induction of apoptosis at 6 uM measured after 4 hrs by Annexin V-FTIC/propidium iodide staining-based flow cytometric analysis; type: toxicity, cell-based; details: raw264.7, 4 h
In short: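 RAW 264.7 cells (2×10^6/well, overnight) exposed to 6 µM for 4 h, then washed into annexin buffer. Stained with annexin V-FITC (1:50, 4 °C, 20 min) and then PI (1:100). Analysed by flow cytometry, about 10 000 gated events. Three to four separate experiments.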

Mus musculus [7] = experiment: Anti-inflammatory activity in specific pathogen-free C57BL/6 mouse assessed as reduction in carrageenan-induced TNF-alpha release in peritoneal cavity at 300 ug/kg administered subcutaneously for 30 mins prior to carrageenan challenge measured after 1.5 hrs by ELISA; type: functional
In short: (§3)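 Mice (male C57BL/6 SPF) dosed sc in 1% DMSO/PBS 30 min ahead of ip carrageenan 500 µg/cavity. Peritoneal cavity sampled at 1.5 h for TNF-α and at 3 h for CXCL2/MIP-2. Levels measured by ELISA, expressed as pg/mL or pg/mg tissue.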

[8] = target: Mitogen-activated protein kinase 1 and 3 (ERK2 and ERK1) (Mus musculus) (UniProt P63085+Q63844); experiment: Inhibition of ERK1/2 phosphorylation in peptidoglycan-stimulated mouse RAW264.7 cells at 6 uM pretreated for 30 mins followed by peptidoglycan stimulation for 15 mins by Western blot method; type: cell-based; in short: as §2
RAW264.7 [9] = experiment: Antiinflammatory activity in mouse RAW264.7 cells assessed as inhibition of LPS-stimulated TNFalpha production at 0.6 to 6 uM pretreated 30 mins prior to LPS challenge measured after 4 hrs by ELISA; type: functional, cell-based; in short: as §1
Mus musculus [10] = experiment: (§4) Antiinflammatory activity in specific pathogen-free C57BL/6 mouse assessed as inhibition of carrageenan-induced leukocyte adhesion in mesenteric venules at 300 ug/kg administered subcutaneously for 30 mins prior to carrageenan challenge measured after 4 hrs by intravital microscopy; type: functional
[11] = target: Transcription factor Jun (Mus musculus) (UniProt P05627); experiment: Inhibition of c-jun phosphorylation in peptidoglycan-stimulated mouse RAW264.7 cells at 6 uM pretreated for 30 mins followed by peptidoglycan stimulation for 30 mins by immunofluorescence method
Mus musculus [12] = experiment: as §4, with “Anti-inflammatory” for “Antiinflammatory”, “rolling into” for “adhesion in”, “2” for “4”, “hrs for 10 mins” for “hrs”, “microscopic analysis” for “microscopy”; type: functional
RAW264.7 [13] = experiment: Antiinflammatory activity in mouse RAW264.7 cells assessed as inhibition of peptidoglycan-stimulated CXCL2/MIP-2 release at 0.6 to 6 uM pretreated 30 mins prior to peptidoglycan challenge measured after 4 hrs by ELISA; type: functional, cell-based; in short: as §1
RAW264.7 [14] = experiment: Inhibition of JNK phosphorylation in peptidoglycan-stimulated mouse RAW264.7 cells at 6 uM pretreated for 30 mins followed by peptidoglycan stimulation for 15 mins by Western blot method; type: cell-based; in short: as §2
RAW264.7 [15] = experiment: Inhibition of NFkappaB activation (unknown origin) expressed in mouse RAW264.7 cells at 0.6 to 6 uM pretreated for 30 mins followed by peptidoglycan challenge measured after 4 hrs by luciferase reporter gene assay; type: cell-based; details: Homo sapiens
In short: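 RAW 264.7 cells stably carrying an NF-κB-driven luciferase reporter, plated at 3×10^5/well overnight. Pretreated with 0.6–6 µM 30 min before PG 5 µg/mL. Lysed in Tris-NaCl-Tween buffer at 4 h, luciferin reagent added and luminescence read. n = 3–5.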

Mus musculus [16] = experiment: Antiinflammatory activity in specific pathogen-free C57BL/6 mouse assessed as reduction in carrageenan-induced CXCL2/MIP-2 release in peritoneal cavity at 300 ug/kg administered subcutaneously for 30 mins prior to carrageenan challenge measured after 3 hrs by ELISA; type: functional; in short: as §3
Mus musculus [17] = experiment: Antiinflammatory activity in specific pathogen-free C57BL/6 mouse assessed as reduction of mBSA-induced TNF-alpha release in joint cavity at 100 ug/kg, administered post 21 days of immunization subcutaneously for 30 mins prior mBSA challenge measured after 1.5 hrs by ELISA; type: functional
In short: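 Immunized mice (mBSA/Freund's adjuvant, boosts days 7 and 14) treated sc 30 min before day-21 ia mBSA 30 µg/joint. TNF-α in the joint measured by ELISA 1.5 h after challenge.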

Mus musculus [18] = experiment: Antiinflammatory activity in specific pathogen-free C57BL/6 mouse assessed as inhibition of mBSA-induced neutrophil migration into joint cavity at 100 ug/kg, administered post 21 days of immunization subcutaneously for 30 mins prior to mBSA challenge measured after 6 hrs by cell counting method; type: functional
In short: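 C57BL/6 SPF males immunized sc with mBSA 500 µg in Complete Freund's adjuvant/PBS emulsion, boosted days 7 and 14 with Incomplete Freund's adjuvant plus mBSA. Compound given sc 30 min before ia mBSA 30 µg/joint on day 21. At 6 h joint cavity washed with PBS/EDTA, then total and differential leukocyte counts.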

Mus musculus [19] = experiment: Antiinflammatory activity in specific pathogen-free C57BL/6 mouse assessed as reduction in mBSA-induced myeloperoxidase activity in joint cavity at 100 ug/kg administered post 21 days of immunization subcutaneously for 30 mins prior to mBSA challenge measured after 6 hrs by bioluminescence assay; type: functional
In short: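 mBSA-immunized C57BL/6 mice pretreated sc 30 min before ia mBSA 30 µg/joint. At 6 h, under anesthesia, mice given ip bioluminescent myeloperoxidase probe 100 mg/kg. Joints imaged on IVIS Spectrum, read out as radiance (p/sec/cm²/sr).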

Chain of Mitogen-activated protein kinase 1 and 3 (ERK2 and ERK1) (Mus musculus) (P63085 whole entry, looked up): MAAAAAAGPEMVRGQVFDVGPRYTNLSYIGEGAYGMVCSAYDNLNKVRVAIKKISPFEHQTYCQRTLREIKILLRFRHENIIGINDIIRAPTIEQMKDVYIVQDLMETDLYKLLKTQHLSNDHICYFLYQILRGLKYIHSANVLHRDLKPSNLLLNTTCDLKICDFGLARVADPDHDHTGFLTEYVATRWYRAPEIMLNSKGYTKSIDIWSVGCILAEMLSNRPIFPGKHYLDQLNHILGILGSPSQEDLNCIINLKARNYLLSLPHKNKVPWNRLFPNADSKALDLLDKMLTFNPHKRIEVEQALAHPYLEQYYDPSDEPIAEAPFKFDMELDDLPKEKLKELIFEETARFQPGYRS
Chain of Mitogen-activated protein kinase 1 and 3 (ERK2 and ERK1) (Mus musculus) (Q63844 whole entry, looked up): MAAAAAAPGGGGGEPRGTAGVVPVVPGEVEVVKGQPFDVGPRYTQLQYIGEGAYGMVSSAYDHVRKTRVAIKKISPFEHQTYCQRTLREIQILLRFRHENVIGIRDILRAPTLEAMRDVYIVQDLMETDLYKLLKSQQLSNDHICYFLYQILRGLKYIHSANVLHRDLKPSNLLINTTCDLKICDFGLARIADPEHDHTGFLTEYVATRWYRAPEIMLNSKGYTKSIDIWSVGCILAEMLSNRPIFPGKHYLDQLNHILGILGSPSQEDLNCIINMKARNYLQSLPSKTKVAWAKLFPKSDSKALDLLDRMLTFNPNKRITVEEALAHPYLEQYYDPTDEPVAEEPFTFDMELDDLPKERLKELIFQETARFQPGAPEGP
Chain of Transcription factor Jun (Mus musculus) (P05627 whole entry): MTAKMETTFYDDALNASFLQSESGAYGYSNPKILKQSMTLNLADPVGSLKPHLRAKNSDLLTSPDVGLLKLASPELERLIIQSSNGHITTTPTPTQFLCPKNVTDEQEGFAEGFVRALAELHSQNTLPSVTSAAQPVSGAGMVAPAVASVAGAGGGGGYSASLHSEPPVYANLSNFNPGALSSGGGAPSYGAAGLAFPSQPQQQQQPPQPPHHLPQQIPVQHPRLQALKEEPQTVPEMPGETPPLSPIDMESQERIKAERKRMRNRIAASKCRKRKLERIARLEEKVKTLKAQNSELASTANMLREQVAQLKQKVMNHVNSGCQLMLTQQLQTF

- inhibition [2]: Active
- inhibition [8]: Active
- inhibition [11]: Active
- Activity (Mus musculus [19]): Active
SMILES: CC(C)=CCc1c(O)c(C(=O)CC(C)COC(=O)/C=C/c2ccccc2)c(O)c2c(-c3ccccc3)cc(=O)oc12 (centres undefined)
- inhibition (RAW264.7 [1]): Active
- Activity (Mus musculus [3]): Non-Toxic
- inhibition (Mus musculus [4]): Active
- inhibition (RAW264.7 [5]): Active
- Activity (Mus musculus [6]): Non-Toxic
- Activity (Mus musculus [7]): Active
- inhibition (RAW264.7 [9]): Active
- inhibition (Mus musculus [10]): Active
- inhibition (Mus musculus [12]): Active
- inhibition (RAW264.7 [13]): Active
- inhibition (RAW264.7 [14]): Active
- inhibition (RAW264.7 [15]): Active
- Activity (Mus musculus [16]): Active
- Activity (Mus musculus [17]): Active
- inhibition (Mus musculus [18]): Active
